# Test results as given in ChEMBL document CHEMBL1159342, “Nitric oxide inhibitory isopimarane-type diterpenes from Orthosiphon stamineus of Indonesia” (J Nat Prod, 2003).
# pIC50: −log10 of the molar value.
# Test system: J774.1
# Test: Inhibition of LPS-induced NO production in mouse J774.1 cells after 24 hrs
# Format: functional, cell-based
# Settings: J774.1, 24 h
# How it was run: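 Cells harvested with trypsin, seeded at 1 × 10^5 cells/well, adhered 2 h at 37 °C under 5% CO2. Medium then replaced with fresh medium containing LPS (10 µg/mL) plus test compounds at indicated concentrations, 24 h. Nitrite in supernatant measured with Griess reagent (10 min, room temperature), absorbance 550 nm. Quantified against NaNO2 standard curve in medium, medium-only blank subtracted.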
row,SMILES,pIC50
1,C=C[C@@]1(C)C[C@@H](OC(=O)c2ccccc2)[C@H]2[C@](O)(C1=O)[C@H](O)C[C@H]1C(C)(C)[C@H](OC(C)=O)[C@H](OC(C)=O)[C@H](OC(=O)c3ccccc3)[C@@]12C [ORTHOSIPHOL F],4.46
2,C=C[C@@]1(C)C[C@@H](OC(=O)c2ccccc2)[C@H]2[C@](O)(C1=O)[C@H](OC(C)=O)C[C@H]1C(C)(C)[C@H](O)[C@H](OC(C)=O)[C@H](OC(=O)c3ccccc3)[C@@]12C [ORTHOSIPHOL A],4.94
3,C=C[C@@]1(C)C[C@@H](O)[C@H]2[C@](O)(C1=O)[C@H](OC(C)=O)C[C@H]1C(C)(C)[C@H](OC(C)=O)[C@H](OC(C)=O)[C@H](OC(=O)c3ccccc3)[C@@]12C [ORTHOSIPHOL U],4.22
4,C=C[C@]1(C)C(=O)[C@]2(O)[C@H](OC(C)=O)C[C@H]3C(C)(C)[C@H](OC(C)=O)[C@H](O)[C@H](OC(=O)c4ccccc4)[C@]3(C)[C@H]2[C@H](OC(=O)c2ccccc2)[C@H]1O [ORTHOSIPHOL R],4.45
5,C=C[C@@]1(C)C[C@@H](O)[C@H]2[C@](O)(C1=O)[C@H](OC(C)=O)C[C@H]1C(C)(C)[C@H](OC(=O)c3ccccc3)[C@H](OC(C)=O)[C@H](OC(=O)c3ccccc3)[C@@]12C [ORTHOSIPHOL O],4.56
6,C=C[C@@]1(C)CC(=O)[C@H]2[C@](O)(C1=O)[C@H](OC(C)=O)C[C@H]1C(C)(C)[C@H](OC(=O)c3ccccc3)[C@H](OC(C)=O)[C@H](OC(=O)c3ccccc3)[C@@]12C [ORTHOSIPHONONE A],4.49
7,C=C[C@@]1(C)C[C@@H](O)[C@H]2[C@](O)(C1=O)[C@H](O)C[C@H]1C(C)(C)[C@H](OC(=O)c3ccccc3)[C@H](OC(C)=O)[C@H](OC(=O)c3ccccc3)[C@@]12C [ORTHOSIPHOL X],5.19
8,C=C[C@@]1(C)C[C@@H](OC(=O)c2ccccc2)[C@H]2[C@](O)(C1=O)[C@H](OC(C)=O)C[C@H]1C(C)(C)[C@H](OC(C)=O)[C@H](O)[C@H](OC(=O)c3ccccc3)[C@@]12C [ORTHOSIPHOL B],4.69
9,C=C[C@@]1(C)C[C@@H](OC(=O)c2ccccc2)[C@H]2[C@](O)(C1=O)[C@H](O)C[C@H]1C(C)(C)[C@H](O)[C@H](OC(C)=O)[C@H](OC(=O)c3ccccc3)[C@@]12C [ORTHOSIPHOL T],4.44
10,C=C[C@@]1(C)C[C@@H](OC(=O)c2ccccc2)[C@@H]2[C@@]3(C)C=C(OC(C)=O)C(=O)C(C)(C)[C@@H]3C[C@@H](OC(C)=O)[C@@]2(O)C1=O [ORTHOSIPHOL D],4.84

# Results, then the compound that gave them:
row,pIC50,SMILES
1,4.24,C=C[C@@]1(C)C[C@@H](O)[C@H]2[C@](O)(C1=O)[C@H](OC(C)=O)C[C@H]1C(C)(C)[C@H](O)[C@H](OC(C)=O)[C@H](OC(=O)c3ccccc3)[C@@]12C [ORTHOSIPHOL W]
2,4.42,C=C[C@@]1(C)C[C@@H](O)[C@@H]2[C@@]3(C)C=C(OC(C)=O)C(=O)C(C)(C)[C@@H]3C[C@@H](OC(C)=O)[C@@]2(O)C1=O [ORTHOSIPHOL Y]
3,3.84,C=C[C@@]1(C)C[C@@H](O)[C@H]2[C@](O)(C1=O)[C@H](O)C[C@H]1C(C)(C)[C@H](OC(C)=O)[C@H](OC(C)=O)[C@H](OC(=O)c3ccccc3)[C@@]12C [ORTHOSIPHOL G]
4,4.18,C=C[C@@]1(C)CC(=O)[C@H]2[C@](O)(C1=O)[C@H](OC(C)=O)C[C@H]1C(C)(C)[C@H](OC(C)=O)[C@H](OC(C)=O)[C@H](OC(=O)c3ccccc3)[C@@]12C [ORTHOSIPHOL J]
5,3.99,C=C[C@@]1(C)CC(=O)[C@H]2[C@](O)(C1=O)[C@H](O)C[C@H]1C(C)(C)[C@H](OC(C)=O)[C@H](OC(C)=O)[C@H](OC(=O)c3ccccc3)[C@@]12C [ORTHOSIPHOL I]
6,4.59,CNC(=N)NCCC[C@H](N)C(=O)O [TILARGININE]
7,3.77,C[C@@H]1C[C@H]2[C@@H]3CCC4=CC(=O)C=C[C@]4(C)[C@@]3(F)[C@@H](O)C[C@]2(C)[C@@]1(O)C(=O)CO [DEXAMETHASONE]
8,4.26,C=C[C@@]1(C)C[C@@H](O)[C@H]2[C@](O)(C1=O)[C@H](OC(C)=O)C[C@H]1C(C)(C)[C@H](OC(C)=O)[C@H](O)[C@H](OC(=O)c3ccccc3)[C@@]12C [ORTHOSIPHOL V]
9,3.90,C=C[C@@]1(C)C[C@@H](OC(=O)c2ccccc2)[C@@H]2[C@@](C)(CC(=O)O)[C@H](C(C)(C)C(=O)OC)C[C@@H](OC(C)=O)[C@@]2(O)C1=O [SECOORTHOSIPHOL B]
